In the library only some 1.1% were active in any assay of this set; here they are far more common.
SENP1 FRET inh: blocks the human SENP1 SUMO protease catalytic domain | 360,000 tested, 0.21% active | inhibition, % at 10 µM | Q9P0U3 | AID 624204 | recombinant SENP1 catalytic domain, CyPet-SUMO1-YPet FRET cleavage;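 active = inhibition at least 30% at 10 µM, raw YFP signal under a set limit, fluorescence ratio 0.5 to 1.5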;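 note: 0% = enzyme with DMSO and 100% = no enzyme wells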
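Assay system: hSENP1 catalytic domain, recombinant. Amount: SENP1 enzyme, 20 pM final. Schedule: 50 min reaction, RT, dark. Technique: FRET, CFP and YFP emission. Control set: no-enzyme wells low, DMSO-plus-enzyme wells high control.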
FAS TE block: blocks the thioesterase domain of human fatty acid synthase | recombinant FAS-TE, OMFH fluorogenic substrate, fluorescence endpoint | inhibition, % at 15 µM | AID 602261 | 360,000 tested, 0.67% active;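 active = compounds whose normalised, plate-corrected inhibition of enzyme fluorescence in the single-dose primary screen is 50% or more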;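 note: 0% = DMSO with enzyme and 100% = substrate without enzyme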
ABCB6 inh 2: inhibitors of human ABC transporter ABCB6. fluorescence ratio to DMSO, % at 10 µM. 360,000 tested, 0.19% active. K562-ABCB6 porphyrin accumulation, flow cytometry, 1 h; hits give low values;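 active = fluorescence ratio to DMSO below 75%, the collection mean minus 3 SD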;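 note: signal is porphyrin accumulated inside mitochondria; 100% equals median channel fluorescence of DMSO control wells; lower ratio means ABCB6 inhibition with less porphyrin fluorescence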
Target sequence (Q9NP58 whole entry, looked up): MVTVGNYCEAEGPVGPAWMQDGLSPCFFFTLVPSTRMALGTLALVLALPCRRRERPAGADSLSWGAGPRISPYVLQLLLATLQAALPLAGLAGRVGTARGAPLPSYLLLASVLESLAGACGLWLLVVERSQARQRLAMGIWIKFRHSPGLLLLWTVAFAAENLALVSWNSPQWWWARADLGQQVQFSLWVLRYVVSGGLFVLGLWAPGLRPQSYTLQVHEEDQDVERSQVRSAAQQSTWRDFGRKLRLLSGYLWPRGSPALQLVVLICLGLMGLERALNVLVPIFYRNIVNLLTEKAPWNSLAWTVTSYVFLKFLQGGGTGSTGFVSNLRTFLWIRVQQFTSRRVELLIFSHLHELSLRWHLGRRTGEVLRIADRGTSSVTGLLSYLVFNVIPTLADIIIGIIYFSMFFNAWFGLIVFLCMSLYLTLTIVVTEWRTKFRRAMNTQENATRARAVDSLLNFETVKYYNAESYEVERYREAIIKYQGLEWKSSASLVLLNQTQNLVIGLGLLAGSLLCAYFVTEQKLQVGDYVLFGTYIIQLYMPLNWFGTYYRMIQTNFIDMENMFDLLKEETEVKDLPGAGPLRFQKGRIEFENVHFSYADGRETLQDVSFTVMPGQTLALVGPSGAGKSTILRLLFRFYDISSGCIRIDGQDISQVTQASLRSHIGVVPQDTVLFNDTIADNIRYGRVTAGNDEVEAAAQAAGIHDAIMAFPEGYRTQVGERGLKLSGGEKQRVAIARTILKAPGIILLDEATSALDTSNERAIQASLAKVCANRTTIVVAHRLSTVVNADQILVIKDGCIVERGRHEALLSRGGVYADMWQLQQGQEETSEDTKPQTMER
hiPSC survival: hiPSC single-cell survival enhancement; ATPlite luminescence; 100% = ROCK inhibitor wells, 0% = DMSO; survival enhancement, % at 20 µM; 360,000 tested, 0.044% active; AID 602274; in the data active = survival enhancement above about 18%;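 note: cells exposed to compounds for 16 hours before the ATP read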
* hit, by the source's call; i = inactive.

SMILES	SENP1 FRET inh	FAS TE block	ABCB6 inh 2	hiPSC survival
O=C1C(Cc2ccccc2)Nc2ncnc(N3CCN(c4ccccc4)CC3)c2N1Cc1ccccc1 (stereo not drawn)	-10.8	6.6	115.0	5.0
CC(C)NC(=O)C1(C)CCN1C(=O)c1ccccc1Oc1ccccc1 (stereo not drawn)	0.9	-4.8	100.0	0.7
O=C(COC(=O)c1cc(S(=O)(=O)N2CCOCC2)ccc1Cl)Nc1ccc(Cl)cn1	0.4	3.1	96.0	-1.3
Cc1cc(Cl)n2nc(C)c(-c3ccc(Cl)cc3)c2n1	0.5	12.4	94.0	21.3*
CC(/C=C(\NC(=O)c1ccccc1)C(=O)N=Nc1c(O)[nH]c2ccc(C)cc12)=C\c1ccccc1	3.2	38.7	73.0*	0.6
COc1cc(/C=C2\SC(=S)N(NC(=O)c3cccnc3)C2=O)ccc1O	48.9*	-3.0	213.0	0.5
O=C(Nc1ccncc1)c1ccccc1F	2.5	-13.5	91.0	24.2*
CCc1c(C(=O)Nc2ccc(OC)cc2)[nH]c(C)c1C(C)=O	3.4	-8.5	99.0	21.7*
CC1(c2ccccc2)NC(=O)N(CC(=O)NCC2CCCO2)C1=O (stereo not drawn)	1.7	-6.1	100.0	1.8
O=C(NC12CC3CC(CC(C3)C1)C2)c1cc(F)c(F)c(F)c1F	1.0	11.2	133.0	-0.5
O=C1CCC2(C(=O)O)Sc3ccccc3N12 (stereo not drawn)	1.5	-8.5	93.0	20.9*
Cc1c(C(=O)Nc2ccc(F)cc2)sc2ncn(CC(=O)N3CCCCC3)c(=O)c12	-3.1	1.1	95.0	0.3
CCOC(=O)CCCCCC(=O)Nc1ccc2c(c1)C(=O)N([C@H](C)CO)C[C@H](C)[C@@H](CN(C)S(C)(=O)=O)OCCCC[C@@H](C)O2	-0.4	-6.7	100.0	1.1
Cc1c(C(=O)N2CCN(S(=O)(=O)c3cc(F)ccc3F)CC2)oc2ccccc12	-2.2	25.8	95.0	-0.6
N#C/C(=C\c1ccc(O)c([N+](=O)[O-])c1)c1nc2ccccc2s1	32.2*	19.7	105.0	-1.3
C=CCNC(=O)c1ccc(N(C)S(=O)(=O)c2ccc(OC)cc2)cc1	-0.4	-1.1	61.0*	0.6
COc1ccc(NC(=O)c2[nH]c(C)c(C(C)=O)c2C)cc1	-0.6	-2.0	94.0	-0.5
Cc1ccc(-n2nc(C)c3c(C)cc(=O)[nH]c32)cc1	1.2	-5.8	99.0	21.9*
OC(c1ccc(Cl)cc1)c1ncc(-c2cccc(C(F)(F)F)c2)[nH]1 (stereo not drawn)	-0.8	30.3	93.0	24.7*
Cc1ccc(CNc2nc(N)c([N+](=O)[O-])c(Nc3cccc(F)c3)n2)cc1	3.6	-1.4	101.0	0.7
O=C(NCc1ccc2c(c1)OCO2)c1nc(S(=O)(=O)Cc2ccccc2F)ncc1Cl	0.6	45.1	103.0	-0.5
COc1cccc(CNS(=O)(=O)c2ccc3c(c2)oc(=O)n3C)c1	9.9	-11.3	109.0	-0.1
O=C(Nc1ccncc1)c1cc(S(=O)(=O)N2CCCC2)ccc1Cl	-0.9	-5.0	92.0	46.9*
Cc1ccc(S(=O)(=O)N/N=C\c2ccc3c(c2)OCO3)c(C)c1	1.6	-0.1	95.0	-0.7
O=C(Nc1ccncc1)c1c(F)c(F)c(F)c(F)c1F	2.0	-4.3	95.0	44.4*
SMILES	SENP1 FRET inh	FAS TE block	ABCB6 inh 2	hiPSC survival
c1csc(CNCCCN2CCOCC2)c1	3.1	-8.7	102.0	-0.8
O=C1C(Cl)=C(Nc2ccc3cn[nH]c3c2)C(=O)c2ccccc21	4.1	34.0	65.0*	15.0
Cc1ccccc1CCN(C(=O)c1csnn1)C(C(=O)NC1CCCC1)c1ccco1 (stereo not drawn)	2.4	5.7	96.0	0.6
CCC1(CC)Cc2ccccc2-c2nc(-c3ccccc3)oc(=O)c21	-0.2	13.3	70.0*	-2.0
Cc1c(Cl)cccc1NC(=O)CCCn1cnc([N+](=O)[O-])n1	-1.6	1.6	101.0	-0.3
CCCN(CC(=O)Nc1ccccc1OC)C(=O)C1=COCCO1	-5.4	-9.0	99.0	-0.1
COCCNC(=O)C(=O)NCC1OCCN1S(=O)(=O)c1ccc(F)cc1 (stereo not drawn)	-0.9	-7.7	103.0	-0.4
